Assay [1] relates to Rattus norvegicus. Kind of assay: Effect of compound was measured on serum alpha-lipoprotein in male Dawley rats at the dose of 0.4 mmol/kg (day-1). It counts as functional, organism-based. In outline: (§1)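 Male Sprague-Dawley rats (180-210 g) fed a high-cholesterol diet for 1 week before and throughout dosing. Groups of n = 6 were dosed orally twice daily for 14 days in 0.25% methylcellulose, with vehicle controls. Rats were fasted 16-18 h before orbital bleeds on days -1, +4, +7 and +10, and by aortic exsanguination on day +14. Serum α-lipoprotein cholesterol was measured by polyanionic precipitation, in mg/dL ± SD.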

The subject of assay [2] is Rattus norvegicus. Kind of assay: Effect of compound was measured on serum alpha-lipoprotein in male Dawley rats at the dose of 0.4 mmol/kg (day+7). It counts as functional, organism-based. In a few lines: as §1
The test system of assay [3] is Rattus norvegicus. Kind of assay: Effect of compound on liver CH levels in male Dawley rats at the dose of 0.4 mmol/kg. Further details: unit: g/100 g wet liver. Type of assay: functional. In a few lines:
(§2)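 Male Sprague-Dawley rats (180-210 g) were kept on a high-cholesterol diet for 1 week before and throughout treatment. Groups of n = 6 received drug in 0.25% methylcellulose orally twice daily for 14 days, or vehicle. After a 16-18 h fast, livers were excised at day +14 and homogenized in 0.1 M Tris-HCl pH 7.2 with 1.15% KCl. Lipids were extracted from 25% w/v homogenate and reported as g/100 g wet liver ± SD; groups compared by ANOVA and Duncan's test.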

Assay [4] can be described thus: Effect of compound was measured on serum heparin-MnCl2 precipated ipoprotein Dawley rats at 0.4 mmol/kg dose(day+4). Type of assay: functional. In outline:
(§3)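 Cholesterol-fed male Sprague-Dawley rats, n = 6 per group, given compound or 0.25% methylcellulose orally twice daily for 14 days, and fasted 16-18 h before each bleed (days -1, +4, +7, +10, +14). Heparin-MnCl2 precipitable lipoprotein cholesterol was taken as serum total cholesterol minus α-lipoprotein cholesterol. It is reported as a ratio to α-LP cholesterol ± SD. Analysis was ANOVA with repeated measures and Duncan's test.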

Assay [5] can be described thus: Effect of compound was measured on serum heparin-MnCl2 precipated ipoprotein Dawley rats at 0.4 mmol/kg dose(day+10). Type of assay: functional. In a few lines:
as §3

For assay [6], the system named is Rattus norvegicus. Kind of assay: Effect of compound was measured on serum alpha-lipoprotein in male Dawley rats at the dose of 0.4 mmol/kg (day+10). It counts as functional, organism-based. In outline: as §1
A short description of assay [7]: Effect of compound on liver to body weight ratio in male Dawley rats at the dose of 0.4 mmol/kg. It counts as functional. In a few lines:
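Male Sprague-Dawley rats (180-210 g) were kept on a cholesterol-rich diet and dosed orally twice daily for 14 days in 0.25% methylcellulose; vehicle controls received the same; n = 6 per group. After a 16-18 h fast, rats were exsanguinated at day +14. Livers were removed, rinsed in ice-cold buffer, blotted and weighed, and related to body weight. Data were analysed by repeated-measures ANOVA with Duncan's multiple range test.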

For assay [8], the system named is Rattus norvegicus. Kind of assay: Effect of compound was measured on serum alpha-lipoprotein in male Dawley rats at the dose of 0.4 mmol/kg (day14). It counts as functional, organism-based. In a few lines:
as §1

Assay [9] is described as follows: Effect of compound was measured on serum heparin-MnCl2 precipated ipoprotein Dawley rats at 0.4 mmol/kg dose(day+7). It counts as functional. In a few lines: as §3
For assay [10], the system named is Rattus norvegicus. The assay can be described thus: Effect of compound was measured on serum total cholesterol in male Dawley rats at the dose of 0.4 mmol/kg (day-1). It counts as functional, organism-based. In outline:
(§4)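 Serum total cholesterol was measured enzymatically on a bichromatic analyzer. Serum was separated after clotting on ice (2000g, 10 min), held at 4 °C and assayed within 48 h. Rats were male Sprague-Dawley on a high-cholesterol diet, n = 6, dosed orally twice daily for 14 days in 0.25% methylcellulose (1.0 mL/100 g). They were fasted 16-18 h before each bleed. Results are in mg/dL ± SD.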

In assay [11] the test system is Rattus norvegicus. Kind of assay: Effect of compound was measured on serum alpha-lipoprotein in male Dawley rats at the dose of 0.4 mmol/kg (day+4). Type of assay: functional, organism-based. In a few lines:
as §1

Assay [12] deals with Rattus norvegicus. Kind of assay: Effect of compound was measured on serum total triglycerides in male Dawley rats at the dose of 0.4 mmol/kg (day+7). Type of assay: functional, organism-based. In a few lines: (§5)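 Serum triglycerides were measured with an enzymatic triglyceride reagent on a bichromatic analyzer. Rats were male Sprague-Dawley (180-210 g) fed a high-cholesterol diet, n = 6 per group, dosed orally twice daily for 14 days in 0.25% methylcellulose or vehicle. They were fasted 16-18 h before blood collection on days -1, +4, +7, +10 (orbital plexus, light ether) and +14 (aorta). Analysis was repeated-measures ANOVA with Duncan's test.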

Assay [13] relates to Rattus norvegicus. The assay can be described thus: Effect of compound on liver TG levels in male Dawley rats at the dose of 0.4 mmol/kg. On the set-up: unit: g/100 g wet liver. It counts as functional. In a few lines: as §2
Assay [14] concerns Rattus norvegicus. The assay can be described thus: Effect of compound was measured on serum total triglycerides in male Dawley rats at the dose of 0.4 mmol/kg (day-1). Type of assay: functional, organism-based. In a few lines:
as §5

The test system of assay [15] is Rattus norvegicus. Kind of assay: Effect of compound was measured on serum total cholesterol in male Dawley rats at the dose of 0.4 mmol/kg (day+10). It counts as functional, organism-based. In outline: as §4
Assay [16] in a line: Effect of compound was measured on serum heparin-MnCl2 precipated ipoprotein Dawley rats at 0.4 mmol/kg dose(day-1). Type of assay: functional. In a few lines: as §3
A short description of assay [17]: Effect of compound was measured on serum heparin-MnCl2 precipated ipoprotein Dawley rats at 0.4 mmol/kg dose(day+14). It counts as functional. In outline: as §3
Assay [18] deals with Rattus norvegicus. The assay can be described thus: Effect of compound was measured on serum total cholesterol in male Dawley rats at the dose of 0.4 mmol/kg (day+14). Type of assay: functional, organism-based. In a few lines: as §4
Assay [19] deals with Rattus norvegicus. Kind of assay: Effect of compound was measured on serum total triglycerides in male Dawley rats at the dose of 0.4 mmol/kg (day+10). Type of assay: functional, organism-based. In outline: as §5
In assay [20] the test system is Rattus norvegicus. The assay can be described thus: Effect of compound was measured on serum total triglycerides in male Dawley rats at the dose of 0.4 mmol/kg (day+14). Type of assay: functional, organism-based. In outline:
as §5

Assay [21] concerns Rattus norvegicus. The assay can be described thus: Effect of compound was measured on serum total triglycerides in male Dawley rats at the dose of 0.4 mmol/kg (day+4). It counts as functional, organism-based. In outline:
as §5

The test system of assay [22] is Rattus norvegicus. Kind of assay: Effect of compound was measured on serum total cholesterol in male Dawley rats at the dose of 0.4 mmol/kg (day+4). It counts as functional, organism-based. In outline: as §4
Assay [23] relates to Rattus norvegicus. The assay can be described thus: Effect of compound was measured on serum total cholesterol in male Dawley rats at the dose of 0.4 mmol/kg (day+7). Type of assay: functional, organism-based. In a few lines: as §4

Turning to `O=C1OC(c2ccc(Cl)cc2)C(=O)C1=O` (centres undefined), the alpha-lipoprotein cholesterol with Rattus norvegicus [1] came out at 40.3 mg/dL; in the assay on Rattus norvegicus [2], 30.5 mg/dL; in the assay on Rattus norvegicus [6], 29 mg/dL; with Rattus norvegicus [8] it was 34.2 mg/dL; in the assay with Rattus norvegicus [11] it was 32 mg/dL. Further, in the assay with Rattus norvegicus [3], the “Liver CH levels” value came to 4.9. Moreover, the Ratio in assay [4] amounted to 5.63; in assay [5], 11.9; in assay [7] it was 4; in assay [9], 12.6; in [16], 5.76; in assay [17], 5.75. Also, the serum total cholesterol came out at 250 mg/dL in the assay on Rattus norvegicus [10]; 356 mg/dL in the assay on Rattus norvegicus [15]; 217 mg/dL in the assay with Rattus norvegicus [18]; 205 mg/dL with Rattus norvegicus [22]; 377 mg/dL in the assay on Rattus norvegicus [23]. Further, the Serum total triglycerides in the assay on Rattus norvegicus [12] was determined as 164 mg/dL; in the assay on Rattus norvegicus [14] it was 268 mg/dL; in the assay on Rattus norvegicus [19] it was 151 mg/dL; in the assay on Rattus norvegicus [20], 105 mg/dL; in the assay with Rattus norvegicus [21], 198 mg/dL. Besides, in the assay on Rattus norvegicus [13], the “Liver TG” value is on record as 3.76.

Turning to `CCOC(=O)C(C)(C)Oc1ccc(Cl)cc1` [CLOFIBRATE], the alpha-lipoprotein cholesterol with Rattus norvegicus [1] came to 44.4 mg/dL; with Rattus norvegicus [2] it was 52.7 mg/dL; with Rattus norvegicus [6], 51.7 mg/dL; with Rattus norvegicus [8], 55 mg/dL; with Rattus norvegicus [11], 38.5 mg/dL. Further, the “Liver CH levels” value in the assay with Rattus norvegicus [3] is 3.58. Further, the Ratio in [4] came out at 2.54; in [5], 4.89; in [7] it was 6.2; in assay [9], 3.12; in [16], 3.81; in assay [17] it was 4.76. Besides, the serum total cholesterol in the assay with Rattus norvegicus [10] worked out at 202 mg/dL; with Rattus norvegicus [15], 316 mg/dL; in the assay with Rattus norvegicus [18], 302 mg/dL; in the assay with Rattus norvegicus [22] it was 127 mg/dL; in the assay on Rattus norvegicus [23] it was 209 mg/dL. Further, the Serum total triglycerides in the assay with Rattus norvegicus [12] stood at 169 mg/dL; in the assay with Rattus norvegicus [14], 266 mg/dL; with Rattus norvegicus [19] it was 196 mg/dL; in the assay with Rattus norvegicus [20], 155 mg/dL; with Rattus norvegicus [21] it was 141 mg/dL. In addition, the “Liver TG” value in the assay with Rattus norvegicus [13] came out at 1.84.

As for `NC1=C(O)C(=O)C(c2ccc(Cl)cc2)O1` (centres undefined), the alpha-lipoprotein cholesterol in the assay on Rattus norvegicus [1] stood at 43.8 mg/dL; with Rattus norvegicus [2], 43 mg/dL; in the assay with Rattus norvegicus [6] it was 43.7 mg/dL; with Rattus norvegicus [8], 38.8 mg/dL; in the assay on Rattus norvegicus [11] it was 33.2 mg/dL. Besides, the “Liver CH levels” value in the assay on Rattus norvegicus [3] came to 4.03. In addition, the Ratio in [4] is 3.43; in [5], 7.13; in assay [7], 4.1; in [9] it was 5.59; in assay [16] it was 3.65; in assay [17], 6.31. Also, the serum total cholesterol came out at 193 mg/dL in the assay with Rattus norvegicus [10]; 344 mg/dL in the assay with Rattus norvegicus [15]; 278 mg/dL in the assay with Rattus norvegicus [18]; 138 mg/dL with Rattus norvegicus [22]; 252 mg/dL in the assay with Rattus norvegicus [23]. Further, the Serum total triglycerides with Rattus norvegicus [12] stood at 128 mg/dL; in the assay on Rattus norvegicus [14], 179 mg/dL; in the assay with Rattus norvegicus [19], 158 mg/dL; in the assay with Rattus norvegicus [20], 119 mg/dL; with Rattus norvegicus [21], 147 mg/dL. Besides, in the assay on Rattus norvegicus [13], the “Liver TG” value is listed as 2.8.

The values are drawn from ChEMBL document CHEMBL1121938, “Hypocholesterolemic and antiaggregatory properties of 2-hydroxytetronic acid redox analogues an their relationship to clofibric acid” (1982).
